Calls of active or inactive are those of the source. The rule behind the calls is not given here.
Experiments:
[1] = target: Serine/threonine-protein kinase Sgk2 (Homo sapiens) (UniProt Q9HBY8); experiment: Inhibition of human SGK2 at 3 uM by filter binding assay relative to control
[2] = target: Tyrosine-protein kinase ITK/TSK (Homo sapiens, UniProt Q08881); experiment: Inhibition of ITK (unknown origin)
[3] = target: Serine/threonine-protein kinase PLK2 (Homo sapiens) (UniProt Q9NYY3); experiment: Inhibition of human Snk at 3 uM by filter binding assay relative to control
[4] = target: Serine/threonine-protein kinase BRSK1 (Homo sapiens) (UniProt Q8TDC3); experiment: Inhibition of N-terminal 6His-tagged recombinant human BrSK1 (2 to end residues) expressed in baculovirus infected Sf21 cells at 0.3 uM by filter binding assay relative to control
Summary of the method: (§1)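 KinaseProfiler panel of 233 kinases: radiometric filter-binding activity assays with compound at 0.3 or 3 µmol/L. Read-out is percent inhibition.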

[5] = target: SRSF protein kinase 1 (Homo sapiens) (UniProt Q96SB4); experiment: Inhibition of N-terminal GST-tagged recombinant human SRPK1 expressed in Escherichia coli at 0.3 uM by filter binding assay relative to control
Summary of the method: (§2)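 Outsourced single-concentration screen in a commercial panel of 233 protein kinases, run as radiometric filter-binding activity assays. Test agent was tested at 0.3 or 3 µmol/L, as given in each line, from a 10 mmol/L DMSO stock. Activity is expressed as percent inhibition relative to control.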

COLO 205 [6] = experiment: Induction of cell cycle arrest in human COLO 205 cells assessed as effect on sub-2N-DNA content at 0.03 to 10 uM incubated for 24 to 48 hrs by propidium iodide staining based flow cytometric analysis; format: functional; conditions: dose 0.03-10 µM, time lower 24.0 hrs, time upper […]
Summary of the method: (§3)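 COLO 205, MCF-7 or NCI-H929 cells seeded in 96-well plates overnight at 37°C, then exposed to DMSO or increasing compound concentrations for 24 or 48 h. Fixed and stained with propidium iodide (Vindelov method), then analysed by flow cytometry for sub-G1, G1, S and G2-M fractions. Experiment repeated twice.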

[7] = target: Dual specificity tyrosine-phosphorylation-regulated kinase 2 (Homo sapiens) (UniProt Q92630); experiment: Inhibition of 6His-tagged recombinant full-length human DYRK2 expressed in baculovirus infected Sf21 cells at 3 uM by filter binding assay relative to control; summary of the method: as §1
[8] = target: cAMP-dependent protein kinase catalytic subunit PRKX (Homo sapiens) (UniProt P51817); experiment: Inhibition of N-terminal 6His-tagged recombinant full-length human PrKX expressed in baculovirus infected Sf21 cells at 3 uM by filter binding assay relative to control; summary of the method: as §1
[9] = target: Discoidin domain-containing receptor 2 (Homo sapiens) (UniProt Q16832); experiment: Inhibition of N-terminal His6-tagged recombinant human DDR2 (467 to end residues) expressed in baculovirus infected Sf21 cells at 3 uM by filter binding assay relative to control
[10] = In vivo inhibition of IGF1R in mouse NIH-3T3/LISN cells implanted in IGF1-stimulated nu/nu CD-1 mouse assessed as reduction in IGF1R phosphorylation at 10 mg/kg, po pretreated for 4 hrs followed by IGF1 stimulation and measured after 10 min by […] relative to control; format: functional; conditions: 4.167 h, time 250 min
Summary of the method: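 Female nu/nu CD-1 mice, three per group, bearing ~500 mm3 tumors, given one oral dose of compound or vehicle. At 4 h, 10 µg hIGF-I i.v. via tail vein; saline controls. Tumor and blood taken 10 min later. Tumor lysates in RIPA captured on anti-IGF-IR plates and probed with europium anti-phosphotyrosine. Phospho/total IGF-IR expressed as % of ligand-stimulated control. Blood levels by LC-MS/MS.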

Activin receptor type-2B = Activin receptor type-2B (Homo sapiens, UniProt Q13705); experiment: Inhibition of ActRIIB (unknown origin)
[11] = target: Cytoplasmic tyrosine-protein kinase BMX (Homo sapiens, UniProt P51813); experiment: Inhibition of N-terminal His6-tagged recombinant full-length human BMX expressed in baculovirus infected Sf21 cells by filter binding assay
[12] = target: Mitogen-activated protein kinase 1 (Homo sapiens) (UniProt P28482); experiment: Inhibition of N-terminal GST-tagged recombinant human MAPK2 expressed in Escherichia coli at 0.3 uM by filter binding assay relative to control; summary of the method: as §2
[13] = Inhibition of […] N-terminal 6His-tagged full length human P110delta/full length human p85beta expressed in baculovirus infected Sf21 cells at 0.3 uM by filter binding assay relative to control; conditions: condition cancer
[14] = Cytotoxicity against human PREC cells assessed as growth inhibition after 72 hrs by CellTiter-Glo assay relative to control; format: toxicity, cell-based; conditions: read-out: GI
[15] = target: PI3K p110 alpha/p85 alpha (Mus musculus) (UniProt P26450+P42337); experiment: Inhibition of recombinant mouse N-terminal 6His-tagged full length P110alpha/full length mouse p85alpha expressed in baculovirus infected Sf21 cells at 0.3 uM by filter binding assay relative to control
[16] = target: Tyrosine-protein kinase Blk (Mus musculus) (UniProt P16277); experiment: Inhibition of N-terminal His6-tagged recombinant full-length mouse Blk expressed in baculovirus infected Sf21 cells at 3 uM by filter binding assay relative to control; summary of the method: as §2
COLO 205 [17] = experiment: Induction of cell cycle arrest in human COLO 205 cells assessed as decrease in cells accumulation at S phase at 0.03 to 10 uM incubated for 24 to 48 hrs by propidium iodide staining based flow cytometric analysis; format: functional; conditions: dose 0.03-10 µM, time lower 24.0 hrs, time upper […]; summary of the method: as §3
MCF7 = experiment: Induction of cell cycle arrest in human MCF7 cells assessed as cells accumulation at G2 phase at 1 umol/L incubated for 48 hrs by propidium iodide staining based flow cytometric analysis (reference value: 17%); format: functional; conditions: dose 1 µmol/L, at 1 µM; summary of the method: as §3
[18] = target: Mitogen-activated protein kinase 9 (Homo sapiens, UniProt P45984); experiment: Inhibition of JNK2 (unknown origin)
[19] = target: RAC-beta serine/threonine-protein kinase (Homo sapiens, UniProt P31751); experiment: Inhibition of AKT2 (unknown origin)
TGF-beta receptor type-1 = TGF-beta receptor type-1 (Homo sapiens, UniProt P36897); experiment: Inhibition of ALK5 (unknown origin)
[20] = target: Casein kinase I isoform gamma-3 (Homo sapiens, UniProt Q9Y6M4); experiment: Inhibition of N-terminal 6His-tagged recombinant human CK1gamma3 (1 to 330 residues) expressed in baculovirus infected Sf21 cells by filter binding assay
[21] = Cytotoxicity against HMEC cells assessed as reduction in cell viability after 72 hrs by CellTiter-Glo assay; format: toxicity, cell-based; conditions: human
Summary of the method: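 Cells seeded in 96-well plates, left overnight at 37°C, then exposed to a range of test concentrations for 72 h. Viability read by CellTiter-Glo luminescence; IC50 from four-parameter curve fit. Lines kept at 37°C, 5% CO2, in recommended growth medium.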

[22] = target: Serine/threonine-protein kinase Nek3 (Homo sapiens) (UniProt P51956); experiment: Inhibition of N-terminal 6His-tagged recombinant full length human NEK3 expressed in baculovirus infected Sf21 cells at 0.3 uM by filter binding assay relative to control; summary of the method: as §1
[23] = target: Calcium/calmodulin-dependent protein kinase kinase 2 (Homo sapiens, UniProt Q96RR4); experiment: Inhibition of CAMKK2 (unknown origin)
Chain of Calcium/calmodulin-dependent protein kinase kinase 2 (Q96RR4 whole entry): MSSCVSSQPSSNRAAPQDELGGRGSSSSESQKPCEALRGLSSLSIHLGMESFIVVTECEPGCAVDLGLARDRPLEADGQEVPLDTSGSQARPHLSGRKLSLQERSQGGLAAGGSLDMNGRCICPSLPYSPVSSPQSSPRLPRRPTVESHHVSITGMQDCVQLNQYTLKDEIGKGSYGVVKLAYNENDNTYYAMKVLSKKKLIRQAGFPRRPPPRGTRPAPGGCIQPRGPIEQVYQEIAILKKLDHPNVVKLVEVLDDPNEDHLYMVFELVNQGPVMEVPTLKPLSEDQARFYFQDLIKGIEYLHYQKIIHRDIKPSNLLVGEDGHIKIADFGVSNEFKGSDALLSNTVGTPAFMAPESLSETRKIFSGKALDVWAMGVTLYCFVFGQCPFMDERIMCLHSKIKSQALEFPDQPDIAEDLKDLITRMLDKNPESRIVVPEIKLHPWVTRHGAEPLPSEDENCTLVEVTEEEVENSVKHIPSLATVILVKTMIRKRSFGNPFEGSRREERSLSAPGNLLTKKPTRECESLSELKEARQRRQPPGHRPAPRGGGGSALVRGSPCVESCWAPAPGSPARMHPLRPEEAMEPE

Chain of Discoidin domain-containing receptor 2 (Homo sapiens) (Q16832 whole entry, the tested form may be a part): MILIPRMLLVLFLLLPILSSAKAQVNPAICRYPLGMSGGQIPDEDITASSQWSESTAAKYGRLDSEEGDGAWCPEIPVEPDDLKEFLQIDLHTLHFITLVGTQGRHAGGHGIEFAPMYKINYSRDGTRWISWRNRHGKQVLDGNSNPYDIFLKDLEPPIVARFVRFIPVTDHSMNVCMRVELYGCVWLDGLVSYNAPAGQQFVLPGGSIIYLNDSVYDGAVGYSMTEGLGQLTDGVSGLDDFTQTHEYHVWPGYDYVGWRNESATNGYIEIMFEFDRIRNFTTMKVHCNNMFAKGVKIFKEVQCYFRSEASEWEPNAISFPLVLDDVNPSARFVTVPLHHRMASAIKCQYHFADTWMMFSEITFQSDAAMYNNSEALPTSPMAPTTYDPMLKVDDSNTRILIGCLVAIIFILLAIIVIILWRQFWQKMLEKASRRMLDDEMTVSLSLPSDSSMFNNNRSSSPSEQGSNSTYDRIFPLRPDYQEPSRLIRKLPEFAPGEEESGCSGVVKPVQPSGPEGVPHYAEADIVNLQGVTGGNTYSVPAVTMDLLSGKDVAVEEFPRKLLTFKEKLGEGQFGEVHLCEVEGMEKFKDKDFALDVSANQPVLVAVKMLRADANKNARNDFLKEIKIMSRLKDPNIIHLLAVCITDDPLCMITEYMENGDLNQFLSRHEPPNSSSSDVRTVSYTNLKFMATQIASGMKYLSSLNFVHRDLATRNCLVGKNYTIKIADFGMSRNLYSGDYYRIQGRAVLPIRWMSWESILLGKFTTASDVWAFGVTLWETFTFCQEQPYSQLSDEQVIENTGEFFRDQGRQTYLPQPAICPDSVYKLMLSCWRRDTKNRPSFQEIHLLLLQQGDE
Chain of RAC-beta serine/threonine-protein kinase (P31751 whole entry): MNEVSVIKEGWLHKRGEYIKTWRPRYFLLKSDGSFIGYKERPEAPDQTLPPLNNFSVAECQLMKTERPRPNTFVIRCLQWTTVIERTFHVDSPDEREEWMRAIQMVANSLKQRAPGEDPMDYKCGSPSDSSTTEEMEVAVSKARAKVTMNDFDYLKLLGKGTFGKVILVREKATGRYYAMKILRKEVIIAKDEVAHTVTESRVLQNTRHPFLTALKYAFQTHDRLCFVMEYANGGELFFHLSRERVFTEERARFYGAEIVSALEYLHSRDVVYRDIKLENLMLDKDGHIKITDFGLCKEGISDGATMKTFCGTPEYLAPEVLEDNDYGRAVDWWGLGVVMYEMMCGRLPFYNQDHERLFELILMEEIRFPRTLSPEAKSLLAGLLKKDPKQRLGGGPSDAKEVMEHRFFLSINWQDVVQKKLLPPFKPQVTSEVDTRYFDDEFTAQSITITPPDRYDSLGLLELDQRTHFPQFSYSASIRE
Chain of Dual specificity tyrosine-phosphorylation-regulated kinase 2 (Homo sapiens) (Q92630 whole entry): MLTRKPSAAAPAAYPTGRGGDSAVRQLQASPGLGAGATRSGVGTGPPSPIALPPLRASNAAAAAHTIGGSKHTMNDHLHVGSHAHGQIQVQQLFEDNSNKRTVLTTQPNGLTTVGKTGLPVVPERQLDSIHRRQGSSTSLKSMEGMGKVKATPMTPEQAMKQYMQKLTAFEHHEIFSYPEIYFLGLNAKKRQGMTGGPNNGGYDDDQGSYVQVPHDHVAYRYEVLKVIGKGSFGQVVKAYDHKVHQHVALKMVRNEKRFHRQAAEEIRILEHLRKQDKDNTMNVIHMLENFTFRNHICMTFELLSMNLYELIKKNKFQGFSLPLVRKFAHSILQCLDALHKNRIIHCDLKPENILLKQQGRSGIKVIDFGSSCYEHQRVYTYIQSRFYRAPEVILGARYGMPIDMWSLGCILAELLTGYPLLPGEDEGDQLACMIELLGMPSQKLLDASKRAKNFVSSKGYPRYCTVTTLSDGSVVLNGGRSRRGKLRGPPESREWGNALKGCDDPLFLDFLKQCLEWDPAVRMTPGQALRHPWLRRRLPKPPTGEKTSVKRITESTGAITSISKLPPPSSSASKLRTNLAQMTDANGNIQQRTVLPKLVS
Chain of cAMP-dependent protein kinase catalytic subunit PRKX (Homo sapiens) (P51817 whole entry, the tested form may be a part): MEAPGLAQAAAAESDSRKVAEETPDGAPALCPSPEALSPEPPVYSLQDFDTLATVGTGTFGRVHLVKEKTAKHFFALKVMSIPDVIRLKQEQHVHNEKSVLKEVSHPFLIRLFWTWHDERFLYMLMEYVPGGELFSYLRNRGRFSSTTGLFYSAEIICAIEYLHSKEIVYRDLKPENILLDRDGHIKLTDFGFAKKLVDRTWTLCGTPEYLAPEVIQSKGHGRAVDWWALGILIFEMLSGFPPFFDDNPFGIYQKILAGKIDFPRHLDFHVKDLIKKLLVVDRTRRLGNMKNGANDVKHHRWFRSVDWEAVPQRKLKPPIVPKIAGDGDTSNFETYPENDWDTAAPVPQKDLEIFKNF
Chain of SRSF protein kinase 1 (Homo sapiens) (Q96SB4 whole entry): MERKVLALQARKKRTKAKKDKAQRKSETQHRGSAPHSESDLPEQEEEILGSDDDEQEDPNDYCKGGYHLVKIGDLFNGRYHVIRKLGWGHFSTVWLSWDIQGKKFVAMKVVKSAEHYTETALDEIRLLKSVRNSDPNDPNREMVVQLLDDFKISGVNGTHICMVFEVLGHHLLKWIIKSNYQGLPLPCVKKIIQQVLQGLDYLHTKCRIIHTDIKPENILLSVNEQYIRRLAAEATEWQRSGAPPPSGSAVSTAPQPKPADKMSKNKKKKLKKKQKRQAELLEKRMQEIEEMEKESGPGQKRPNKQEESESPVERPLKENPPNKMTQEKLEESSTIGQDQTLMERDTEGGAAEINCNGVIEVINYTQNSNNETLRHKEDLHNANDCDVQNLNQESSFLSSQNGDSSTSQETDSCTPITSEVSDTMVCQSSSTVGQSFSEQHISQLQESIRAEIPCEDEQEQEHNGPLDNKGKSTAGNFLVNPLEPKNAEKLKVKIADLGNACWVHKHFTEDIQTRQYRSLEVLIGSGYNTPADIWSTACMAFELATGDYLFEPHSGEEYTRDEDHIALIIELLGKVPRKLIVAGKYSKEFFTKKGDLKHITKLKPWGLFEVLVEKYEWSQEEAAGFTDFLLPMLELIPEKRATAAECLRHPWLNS
Chain of Mitogen-activated protein kinase 1 (Homo sapiens) (P28482 whole entry): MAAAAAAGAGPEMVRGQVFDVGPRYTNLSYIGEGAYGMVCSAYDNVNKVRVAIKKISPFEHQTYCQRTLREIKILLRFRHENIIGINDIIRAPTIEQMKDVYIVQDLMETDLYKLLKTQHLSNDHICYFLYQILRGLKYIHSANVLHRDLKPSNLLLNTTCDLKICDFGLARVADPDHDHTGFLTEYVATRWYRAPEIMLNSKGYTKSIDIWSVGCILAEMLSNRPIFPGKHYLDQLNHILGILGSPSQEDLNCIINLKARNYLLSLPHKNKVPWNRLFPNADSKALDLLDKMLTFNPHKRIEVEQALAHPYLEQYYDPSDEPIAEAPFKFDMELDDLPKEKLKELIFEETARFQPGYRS
Chain of Serine/threonine-protein kinase Nek3 (Homo sapiens) (P51956 whole entry): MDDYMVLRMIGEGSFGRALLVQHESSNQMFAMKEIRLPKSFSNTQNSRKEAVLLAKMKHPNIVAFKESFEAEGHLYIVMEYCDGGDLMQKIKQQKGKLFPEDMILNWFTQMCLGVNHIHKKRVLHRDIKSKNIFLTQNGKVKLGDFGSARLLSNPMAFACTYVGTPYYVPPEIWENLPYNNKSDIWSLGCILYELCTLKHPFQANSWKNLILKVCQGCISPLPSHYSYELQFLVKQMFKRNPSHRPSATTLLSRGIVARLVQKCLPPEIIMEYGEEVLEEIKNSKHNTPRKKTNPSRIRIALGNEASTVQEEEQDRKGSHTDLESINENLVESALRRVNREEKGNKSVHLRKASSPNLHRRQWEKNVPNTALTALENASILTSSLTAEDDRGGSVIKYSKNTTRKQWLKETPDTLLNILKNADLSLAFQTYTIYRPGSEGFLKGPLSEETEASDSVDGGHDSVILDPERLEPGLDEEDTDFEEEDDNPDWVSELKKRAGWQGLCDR
Chain of Activin receptor type-2B (Q13705 whole entry): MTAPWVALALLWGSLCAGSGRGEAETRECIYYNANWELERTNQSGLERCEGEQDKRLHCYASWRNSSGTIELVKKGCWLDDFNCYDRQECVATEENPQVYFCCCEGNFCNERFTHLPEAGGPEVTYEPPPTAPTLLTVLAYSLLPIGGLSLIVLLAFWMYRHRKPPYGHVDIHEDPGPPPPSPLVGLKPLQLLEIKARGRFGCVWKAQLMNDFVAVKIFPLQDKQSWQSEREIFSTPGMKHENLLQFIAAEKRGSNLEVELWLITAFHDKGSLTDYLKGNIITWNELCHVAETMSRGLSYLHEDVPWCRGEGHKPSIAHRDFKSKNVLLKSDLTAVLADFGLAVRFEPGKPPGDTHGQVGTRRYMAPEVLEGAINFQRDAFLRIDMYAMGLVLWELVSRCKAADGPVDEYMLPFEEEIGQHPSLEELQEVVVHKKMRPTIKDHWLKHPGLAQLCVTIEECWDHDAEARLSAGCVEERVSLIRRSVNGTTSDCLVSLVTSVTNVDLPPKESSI

SMILES: CCc1cc(Nc2nccc(-c3c(-c4ccc(OC)c(C(=O)Nc5c(F)cccc5F)c4)nc4ccccn34)n2)c(OC)cc1N1CCC(N2CCN(S(C)(=O)=O)CC2)CC1
- inhibition [1]: 25%
- IC50 [2]: > 25 µM
- inhibition [3]: -8%
- inhibition [4]: 0%
- inhibition [5]: 1%
- Activity (COLO 205 [6]): inactive
- inhibition [7]: -8%
- inhibition [8]: 1%
- inhibition [9]: 10%
- inhibition in vivo at 10 mg/kg [10]: 95%
- IC50 (Activin receptor type-2B): > 10 µM
- IC50 [11]: 1.21 µM
- inhibition [12]: -10%
- inhibition at 0.3 µM [13]: 1%
- inhibition at 72 h [14]: 45%
- inhibition [15]: -10%
- inhibition [16]: 22%
- Activity (COLO 205 [17]): Active
- Activity (MCF7): 11%
- IC50 [18]: > 10 µM
- IC50 [19]: > 10 µM
- IC50 (TGF-beta receptor type-1): > 10 µM
- IC50 [20]: > 10 µM
- IC50 at 72 h [21]: > 20 µM
- inhibition [22]: 1%
- IC50 [23]: > 10 µM
